# Measurements reported in ChEMBL document CHEMBL1132618, “Cytotoxicity of (2,2':6',2''-terpyridine)platinum(II) complexes to Leishmania donovani, Trypanosoma cruzi, and Trypanosoma brucei” (J Med Chem, 1999).
# Tests used:
# [1] = system: Leishmania donovani; assay: Antiparasitic activity against Leishmania donovani for % inhibition at 30 uM concentration T/100 means the compound was toxic to macrophages but more toxic to parasites that is none present, 100% inhibition; type: functional, organism-based
# Procedure, shortened: (§1)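 L. donovani MHOM/ET/67/L82 amastigotes from golden hamster spleen infect CD1 mouse peritoneal macrophages at 10:1 in RPMI 1640 + 10% hiFCS, 37 °C, 5% CO2. Compound exposure is a 3-fold dilution series from 30 μM, quadruplicate cultures, 5 days, with medium + drug replaced once. Cells are methanol-fixed and Giemsa-stained, and the proportion of infected cells is compared with untreated cultures. ED50 is derived by linear regression.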
# [2] = system: Leishmania donovani; assay: Compound was tested for antiparasitic activity caused against Leishmania donovani for percentage inhibition at 3 uM concentration; type: functional, organism-based; procedure, shortened: as §1
# [3] = system: Leishmania donovani; assay: Antiparasitic activity against Leishmania donovani for % inhibition at 10 uM concentration T/100 means the compound was toxic to macrophages but more toxic to parasites that is none present, 100% inhibition; type: functional, organism-based; procedure, shortened: as §1
# [4] = system: Trypanosoma brucei; assay: Antiparasitic activity against Trypanosoma brucei, percentage inhibition at 10 uM concentration; type: functional, organism-based
# Procedure, shortened: (§2)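 T. brucei S427 bloodstream trypomastigotes are grown in HMI-18 + 20% hiFCS at 37 °C, 5% CO2. Compound exposure is a 3-fold dilution series from 30 μM, triplicate cultures, 72 h. Read-out is an MTT-based cytotoxicity assay, or Coulter counting of cells/mL in the dose-range screen. ED50 is derived by linear regression of dose-response.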
# [5] = system: Trypanosoma brucei; assay: Antiparasitic activity against Trypanosoma brucei, percentage inhibition at 30 uM concentration; type: functional, organism-based; procedure, shortened: as §2
# [6] = system: Trypanosoma brucei; assay: Antiparasitic activity caused against Trypanosoma brucei for percentage inhibition at 3 uM concentration; type: functional, organism-based; procedure, shortened: as §2
# [7] = system: Trypanosoma brucei; assay: Compound was tested for antiparasitic activity caused against Trypanosoma brucei for percentage inhibition at 1 uM concentration; type: functional, organism-based; procedure, shortened: as §2
# [8] = system: Trypanosoma cruzi; assay: Antiparasitic activity against Trypanosoma cruzi for % inhibition at 10 uM concentration T/+ means the compound was toxic to macrophages but parasites still present; type: functional, organism-based
# Procedure, shortened: (§3)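 T. cruzi Y strain (MHOM/BR/00/Y) trypomastigotes from MDCK cells infect CD1 mouse peritoneal macrophages at 5:1 in RPMI 1640 + 10% hiFCS, 37 °C, 5% CO2. Compound exposure is a 3-fold dilution series from 30 μM, quadruplicate, 3 days. Read-out is the proportion of infected cells after methanol fixation and Giemsa staining, versus untreated cultures. ED50 is derived by linear regression.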
# [9] = system: Trypanosoma cruzi; assay: Antiparasitic activity against Trypanosoma cruzi for % inhibition at 30 uM concentration T/+ means the compound was toxic to macrophages but parasites still present; type: functional, organism-based; procedure, shortened: as §3
# [10] = system: Trypanosoma cruzi; assay: Antiparasitic activity against Trypanosoma cruzi for % inhibition at 3 uM concentration T/+ means the compound was toxic to macrophages but parasites still present; type: functional, organism-based; procedure, shortened: as §3
# [11] = system: Trypanosoma cruzi; assay: Compound was tested for antiparasitic activity caused against Trypanosoma cruzi for effective dose for 50% activity
substance,measurement,setting,value
"(2,2':6',2''-terpyridine)platinum (II) complex",inhibition,[1],Total inhibition
same,inhibition,[2],99.8%
same,inhibition,[3],Total inhibition
same,inhibition,[4],100%
same,inhibition,[5],100%
same,inhibition,[6],100%
same,inhibition,[7],100%
same,inhibition,[8],toxic to macrophages but parasites still present
same,inhibition,[9],toxic to macrophages but parasites still present
same,inhibition,[10],toxic to macrophages but parasites still present
same,ED50,[11],4 µM
